CAL PDZ FP-1 = untagged CAL PDZ binding inhibitors, primary screen, biochemical, fluorescence polarization, HTS | inhibition, % at 24.9 µM | purified CAL PDZ, TMR-peptide fluorescence polarization, 1 h | Golgi-associated PDZ and coiled-coil motif-containing protein (Homo sapiens), Q9HD26 | hit rate 0.92% among 300,000;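 active means mean inhibition of at least 30% with at least half of replicates also reaching 30%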;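 further: 0% = DMSO neutral control and 100% = excess unlabeled competitor peptide PRC23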
S100A4 MyoIIA = inhibitors of S100A4-myosin IIA peptide binding, primary screen, biochemical, fluorescence polarization, TAMRA-MyoIIA peptide | Protein S100-A4 (Homo sapiens), P26447 | AID 652163, 2013 | inhibition, % at 10.7 µM | hit rate 0.14% among 360,000;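 active means mean inhibition of at least 70% across replicates, with every replicate also reaching that level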
Target sequence (P26447 whole entry, looked up): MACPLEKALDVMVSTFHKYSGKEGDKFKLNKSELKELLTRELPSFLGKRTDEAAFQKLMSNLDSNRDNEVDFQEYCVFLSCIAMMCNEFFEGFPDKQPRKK
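Material: S100A4 monomer (human). Medium: Calcium-containing HEPES buffer, pH 7.2. Probe or stimulus: labelled myosin peptide probe, 5 nM. Compound dosing: one concentration per compound. Timing: polarization read 5 min after assay mix addition, stable 5–60 min. Benchmarks: DMSO as neutral control, TFP as positive control.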
dFosB act = activators of delta FosB homodimer, primary screen, biochemical, fluorescence polarization, TAMRA-CDK5 oligo, single point. Protein FosB (Mus musculus), P13346. purified delta FosB; percent of positive-control signal above neutral wells. activation, % at 25 µM. hit rate 0.99% among 340,000;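 active means mean activation above about 17%, with every replicate also reaching it, limit read from the data, passing the limit was not always enough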
Target sequence (P13346 whole entry, looked up): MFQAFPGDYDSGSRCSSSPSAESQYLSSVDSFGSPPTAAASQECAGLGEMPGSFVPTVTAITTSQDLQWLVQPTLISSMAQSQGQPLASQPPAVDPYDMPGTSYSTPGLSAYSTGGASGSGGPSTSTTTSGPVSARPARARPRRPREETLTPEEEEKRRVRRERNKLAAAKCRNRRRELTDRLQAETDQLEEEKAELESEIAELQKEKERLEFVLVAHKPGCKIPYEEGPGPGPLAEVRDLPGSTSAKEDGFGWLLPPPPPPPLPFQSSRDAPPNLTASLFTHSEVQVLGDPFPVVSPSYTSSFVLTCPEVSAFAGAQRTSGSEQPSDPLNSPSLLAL
CAL PDZ FP-2 = CAL PDZ peptide-binding inhibitors, primary screen, biochemical, fluorescence polarization, Cer-tagged CAL PDZ, HTS. Golgi-associated PDZ and coiled-coil motif-containing protein (Homo sapiens), Q9HD26. purified CAL PDZ, TMR-peptide fluorescence polarization, 1 h. inhibition, % at 20 µM. hit rate 0.02% among 330,000. AID 504414, 2011;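 active means highest replicate inhibition of at least 40%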;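 further: plate controls were DMSO neutral control wells for no effect and unlabeled competitor peptide control wells for full effect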
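Assay system – tagged CAL PDZ protein CerCALP, purified · Timing – 1 h at RT · Compound – single point, 20 µM · Measured by – fluorescence polarization from S- and P-plane intensities, G-factor corrected · Evaluation – inhibition from polarization loss · Probe or stimulus – TMR reporter peptide T*-PRC34 · Buffer or medium – pH 7.4 phosphate-saline buffer, reducing agent, detergent, IgG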
Statin myotox sup = suppressors of statin myotoxicity in C2C12 myotubes, primary screen, cell-based, single point, plate reader | C2C12 myotubes + simvastatin, ATP luminescence, 48 h; scaled: DMSO 0, geranylgeraniol control 100 | rescue of ATP level, % at 7.49 µM | hit rate 0.78% among 330,000 | AID 602340, 2012;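 active means mean ATP rescue above about 67%, or every replicate alone reaching that limit, limit read from the data, passing the limit was not always enough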;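 further: myotubes were challenged with 10 µM simvastatin during compound exposure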
CDK5 p35 inh = inhibitors of human CDK5/p35 kinase, primary screen, biochemical, single concentration | Recombinant CDK5/p35, ADP-Glo luminescence, 60 min | inhibition, % at 10 µM | hit rate 0.01% among 330,000 | Cyclin-dependent kinase 5 (Homo sapiens) + Cyclin-dependent kinase 5 activator 1 (Homo … | AID 488839, 2010;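 active means highest replicate inhibition of at least 50% and at least 75% of replicates reaching 50%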;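 further: plate controls were DMSO neutral control for no effect and GW8510 at 10 µM for full effect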
* marks the source's active call; other numbers are inactive results; ? = inconclusive; . = no result given; + = active, no number; ! = not confirmed by another sample. In the library only some 2% were active in any assay of this set; here they are far more common.

SMILES	CAL PDZ FP-1	S100A4 MyoIIA	dFosB act	CAL PDZ FP-2	Statin myotox sup	CDK5 p35 inh
Nc1nc(Nc2ccc(Cl)cc2)nc(NCc2ccco2)c1[N+](=O)[O-]	-3	-6	57*	0	.	1
COc1ccc(N(C(=O)c2csnn2)C(C(=O)NC2CCCC2)c2cccs2)cc1 (stereo unspecified)	44*	10	-6	0	18	0
C[C@@H]1CN([C@H](C)CO)C(=O)c2cccc(NC(=O)c3nc4ccccc4s3)c2O[C@@H]1CN(C)Cc1ccc(C(=O)Nc2ccccc2N)cc1	.	-6	.	.	?	.
Nc1ccc(Oc2cccc(Oc3ccc(N)cc3)c2)cc1	39*	-7	-8	-4	.	1
Nc1nonc1-n1nnc(C(=O)N/N=C/c2ccccc2)c1CSc1ccc(Cl)cc1	-5	.	10	0	.	0
CCCSC1=N/C(=C\c2ccsc2)C(=O)S1	8	.	-6	-1	103*	2
Cc1nn(Cc2ccccc2)c(C)c1NC(=O)CCCn1nc([N+](=O)[O-])cc1C	-5	-1	-1	-3	-5	0
COc1ccc(Nc2nc(N)c([N+](=O)[O-])c(NCCO)n2)cc1	.	-17	.	.	.	.
O=C(O)/C=C/C(=O)Nc1ccc2c(c1)C(=O)c1ccccc1C2=O	98*	-1	-13	0	.	2
Cc1ccc(-c2ccc(SCC(=O)c3ccccc3)nn2)cc1	-1	.	1	-2	.	1
Cc1nnc2n(-c3ccccc3)c(=O)c3c4c(sc3n12)COC(C)(C)C4	-9	.	-9	0	105*	2
C[C@@H]1CN([C@@H](C)CO)C(=O)Cc2cc(N(C)C)ccc2O[C@H]1CN(C)Cc1ccc(C(F)(F)F)cc1	.	9	.	.	97*	.
CC1(C)Oc2ccc3ccc(=O)oc3c2C(/C=N/O)=C1Cl	-2	-2	-1	1	-8	1
Cc1ccnc(SCC(=O)Nc2cc(C)on2)n1	-2	0	-2	-1	.	-3
COc1ccc(/C=N/Nc2cc(N3CCCC3)nc(N3CCCC3)n2)cc1	-2	1	23*	-1	-40	-1
NC(=O)Cn1c(O)c(N=NC(=O)CNC(=O)/C=C/c2ccccc2)c2ccccc21	3	8	18*	-2	12	-1
O=C(CCSc1nc(-c2ccco2)cc(C(F)(F)F)n1)Nc1ccc2c(c1)OCO2	0	.	-2	-2	96*	-2
O=C(NC(Cc1ccccc1)C(=O)O)/C(=C/c1ccccc1)NC(=O)c1ccco1 (stereo unspecified)	63*	-5	2	0	16	0
C=CCn1c(-c2cccnc2Cl)nc2cc(Cl)c(Cl)cc21	.	.	-4	-1	23	1
O=C(Cc1ccc(-n2c(=O)c3sccc3n(CC(=O)Nc3ccccc3)c2=O)cc1)NCc1ccco1	-2	-5	73*	-1	-3	1
CO[C@@H]1CN(C)C(=O)c2ccc(NC(=O)c3ccc4c(c3)OCO4)cc2OC[C@@H](C)N(Cc2ccc3c(c2)OCO3)C[C@H]1C	.	80*	.	.	42	.
Cc1cc(C(c2cc(C)c(N)c(C)c2)c2ccco2)cc(C)c1N	.	3	-4	1	.	-1
Cc1ccc(S(=O)(=O)NC(Cc2ccccc2)C(=O)O)cc1 (stereo unspecified)	-4	-1	0	-2	.	0
C[C@@H]1CCCCO[C@H](CN(C)Cc2ccc(C(=O)O)cc2)[C@H](C)CN([C@@H](C)CO)C(=O)c2cc(NC(=O)CCCN(C)C)ccc2O1	.	2	.	.	.	.
C[C@@H]1CN([C@@H](C)CO)C(=O)c2cc(NC(=O)Nc3ccccc3)ccc2O[C@@H](C)CCCCO[C@@H]1CN(C)C(=O)Nc1ccc2c(c1)OCO2	.	-13	.	.	.	.
SMILES	CAL PDZ FP-1	S100A4 MyoIIA	dFosB act	CAL PDZ FP-2	Statin myotox sup	CDK5 p35 inh
CN(C(=O)COC(=O)COc1ccc2c(c1)CCC2)c1c(N)n(Cc2ccccc2)c(=O)[nH]c1=O	-3	-2	-18	1	-7	0
CO[C@H]1CC[C@H]2CCOc3ccc(C#N)cc3C(=O)N(C)C[C@@H](c3ccccc3)CC(=O)N(C)C[C@@H]1O2	.	0	.	.	1	.
O=C(c1ccccc1)N1CCN(c2ccccc2)CC1	.	-3	-5	0	-2	-2
O=C(/C=C/c1ccc(Cl)cc1Cl)NC(=S)Nc1ccc(CN2CCOCC2)cc1	6	0	1	0	.	1
CC(C)C(C(=O)OCC(=O)c1ccc2c(c1)NC(=O)CO2)N1C(=O)c2ccccc2C1=O (stereo unspecified)	5	.	23*	-3	-1	1
COCCNC(=S)Nc1cc2oc3ccccc3c2cc1OC	31*	-4	1	0	.	-2
CCCCn1c(O)c(N=NC(=O)c2ccccc2NS(=O)(=O)c2cccs2)c2ccccc21	-10	.	-3	0	.	-1
COCC(=O)Nc1nc(-c2ccc(C)cc2)c(C)s1	-2	.	2	-2	123*	0
COc1ccc(S(=O)(=O)Nc2cccc3c2O[C@H](CN(C)C)[C@@H](C)CN([C@H](C)CO)C3=O)cc1	-1	-1	-4	-1	127*!	-1
Cc1c(Cl)cccc1NC(=O)CSC(C)c1nc2ccccc2c(=O)[nH]1 (stereo unspecified)	.	-3	41*	-1	7	1
CNC(=O)COC(=O)c1cc(NC(=O)c2ccco2)c(OC)c(OC)c1	-6	.	6	-1	2	0
COCCn1c(=N)c(S(=O)(=O)c2ccc(F)cc2)cc2c(=O)n3cccc(C)c3nc21	-5	-1	-10	-1	-3	1
C[C@H](CO)N1C[C@H](C)[C@@H](CN(C)Cc2ccc(Oc3ccccc3)cc2)Oc2ccc(NC(=O)CCC(F)(F)F)cc2CC1=O	.	.	.	.	93*	.
CCSCCOC(=O)C1=C(C)NC(=O)NC1c1cc(OC)ccc1OC (stereo unspecified)	-7	.	-6	.	99*	-1
